From ChEMBL document CHEMBL1122725, “Luteinizing hormone-releasing hormone antagonists containing very hydrophobic amino acids” (1984)
Non-standard residues stand in square brackets, D forms with d. Residues, ends and D or L forms follow the SMILES beside them. dPhe(4-Cl) = N[C@H](Cc1ccc(Cl)cc1)C(=O)O; dPhe(4-F) = N[C@H](Cc1ccc(F)cc1)C(=O)O; d2Nal = N[C@H](Cc1ccc2ccccc2c1)C(=O)O

How the values were obtained:
Type in all cases: functional
[1] = tested on: Rattus norvegicus; test: Evaluation of antagonistic potency by rat anti-ovulatory assay when administered in 50% propylene glycol / 0.9% mazola corn oil vehicle
Method in brief: (§1)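 Rats with at least two normal 4-day estrous cycles (daily vaginal lavage cytology, at least 12 days) given the analogue subcutaneously in vehicle, 50% propylene glycol/0.9% saline or Mazola corn oil, at noon on proestrus or on diestrus II (24 h earlier). On expected estrus morning, oviducts examined for ovulated eggs. ED50 from percent ovulating versus log-dose, usually three or more dose groups, 10 animals per group.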

[2] = tested on: Rattus norvegicus; test: Evaluation of antagonistic potency by rat anti-ovulatory assay when administered in 50% propylene glycol / 0.9% saline vehicle; method in brief: as §1
[3] = organism: Rattus norvegicus; test: Duration of proestrus and the vehicle was 50% propylene glycol /0.9 % mazola corn oil; method in brief: as §1
[4] = organism: Rattus norvegicus; test: Duration of anti-ovulatory activity was measured at noon on diestrus II and the vehicle was 50% propylene glycol /0.9 % mazola corn oil; method in brief: as §1
[5] = organism: Rattus norvegicus; test: Duration of anti-ovulatory activity was measured at noon on diestrus II and the vehicle was 50% propylene glycol /0.9 % saline; method in brief: as §1

Compound | ED50 [1] | ED50 [2] [ug injection-1] | ED50 [3] [µg] | ED50 [4] [µg] | ED50 [5] [ug injection-1]
CC(C)C[C@H](NC(=O)[C@@H](Cc1ccc2ccccc2c1)NC(=O)[C@H](Cc1ccc(O)cc1)NC(=O)[C@H](CO)NC(=O)[C@@H](Cc1ccc2ccccc2c1)NC(=O)[C@@H](Cc1ccc(F)cc1)NC(=O)[C@@H]1CCCN1C=O)C(=O)N[C@@H](CCCN=C(N)N)C(=O)N1CCC[C@H]1C(=O)NCC(N)=O | 4.4 ug injection-1 | 3 |  |  | 
CC(=O)N[C@H](Cc1ccc2ccccc2c1)C(=O)N[C@H](Cc1ccc(F)cc1)C(=O)N[C@H](Cc1c[nH]c2ccccc12)C(=O)N[C@@H](CO)C(=O)N[C@@H](Cc1ccc(O)cc1)C(=O)N[C@H](CCCN=C(N)N)C(=O)N[C@@H](CC(C)C)C(=O)N[C@@H](CCCN=C(N)N)C(=O)N1CCC[C@H]1C(=O)NCC(N)=O (Ac-[d2Nal][dPhe(4-F)][dW]SY[dR]LRPG-NH2) |  | 2.4 | 1.1 | 9 | 
CC(=O)N[C@@H](CO)C(=O)N[C@H](Cc1ccc(F)cc1)C(=O)N[C@H](Cc1ccc2ccccc2c1)C(=O)N[C@@H](CO)C(=O)N[C@@H](Cc1ccc(O)cc1)C(=O)N[C@H](Cc1ccc2ccccc2c1)C(=O)N[C@@H](CC(C)C)C(=O)N[C@@H](CCCN=C(N)N)C(=O)N1CCC[C@H]1C(=O)NCC(N)=O | 1.4 ug injection-1 | 4.3 |  |  | 
CCNC(=O)[C@@H]1CCCN1C(=O)[C@H](CCCN=C(N)N)NC(=O)[C@H](CC(C)C)NC(=O)[C@@H](CCCN=C(N)N)NC(=O)[C@H](Cc1ccc(O)cc1)NC(=O)[C@H](CO)NC(=O)[C@@H](Cc1ccc2ccccc2c1)NC(=O)[C@@H](Cc1ccc(F)cc1)NC(=O)[C@@H]1CCCN1C(C)=O |  | 32 |  |  | 
CC(=O)N1CCC[C@H]1C(=O)N[C@H](Cc1ccc(Cl)cc1)C(=O)N[C@H](Cc1ccc2ccccc2c1)C(=O)N[C@@H](CO)C(=O)N[C@@H](Cc1ccc(O)cc1)C(=O)N[C@H](Cc1ccc2ccccc2c1)C(=O)N[C@@H](CC(C)C)C(=O)N[C@@H](CCCN=C(N)N)C(=O)N1CCC[C@H]1C(=O)NCC(N)=O | 3.6 ug injection-1 | 4.8 |  |  | 
CC(=O)N[C@H](Cc1ccc2ccccc2c1)C(=O)N[C@H](Cc1ccc(F)cc1)C(=O)N[C@H](Cc1ccc2ccccc2c1)C(=O)N[C@@H](CO)C(=O)N[C@@H](Cc1ccc(O)cc1)C(=O)N[C@H](CCCN=C(N)N)C(=O)N[C@@H](CC(C)C)C(=O)N[C@@H](CCCN=C(N)N)C(=O)N1CCC[C@H]1C(=O)NCC(N)=O |  | 16 |  |  | 
CC(=O)N[C@H](Cc1ccc(Cl)cc1)C(=O)N[C@H](Cc1ccc(Cl)cc1)C(=O)N[C@H](Cc1c[nH]c2ccccc12)C(=O)N[C@@H](CO)C(=O)N[C@@H](Cc1ccc(O)cc1)C(=O)N[C@H](CCCN=C(N)N)C(=O)N[C@@H](CC(C)C)C(=O)N[C@@H](CCCN=C(N)N)C(=O)N1CCC[C@H]1C(=O)N[C@H](C)C(N)=O (Ac-[dPhe(4-Cl)][dPhe(4-Cl)][dW]SY[dR]LRP[dA]-NH2) | 1.2 µg injection-1 | 1.8 | 1.2 | 5 | 
CC(C)C[C@H](NC(=O)[C@@H](Cc1ccc2ccccc2c1)NC(=O)[C@H](Cc1ccc(O)cc1)NC(=O)[C@H](CO)NC(=O)[C@@H](Cc1ccc2ccccc2c1)NC(=O)[C@@H](Cc1ccc(F)cc1)NC(=O)[C@H](COCc1ccccc1)NC(=O)OC(C)(C)C)C(=O)N[C@@H](CCCN=C(N)N)C(=O)N1CCC[C@H]1C(=O)NCC(N)=O |  | 400 |  |  | 
CC(=O)N1CCC[C@H]1C(=O)N[C@H](Cc1ccc(F)cc1)C(=O)N[C@H](Cc1ccc2ccccc2c1)C(=O)N[C@@H](CO)C(=O)N[C@@H](Cc1ccc(O)cc1)C(=O)N[C@H](Cc1ccc2ccccc2c1)C(=O)N[C@@H](CC(C)C)C(=O)N[C@@H](CCCN=C(N)N)C(=O)N1CCC[C@H]1C(=O)NCC(N)=O (stereo in doubt; 7) | 4 µg | 2.2 |  | 140 | 35
CC(=O)N[C@H](C(=O)N[C@H](Cc1ccc(F)cc1)C(=O)N[C@H](Cc1ccc2ccccc2c1)C(=O)N[C@@H](CO)C(=O)N[C@@H](Cc1ccc(O)cc1)C(=O)N[C@H](Cc1ccc2ccccc2c1)C(=O)N[C@@H](CC(C)C)C(=O)N[C@@H](CCCN=C(N)N)C(=O)N1CCC[C@H]1C(=O)NCC(N)=O)[C@@H](C)O | 4.5 ug injection-1 | 7 |  |  | 
CC(=O)N1CCC[C@H]1C(=O)N[C@H](Cc1ccc(Cl)cc1)C(=O)N[C@H](Cc1ccccc1)C(=O)N[C@@H](CO)C(=O)N[C@@H](Cc1ccc(O)cc1)C(=O)N[C@H](Cc1ccc2ccccc2c1)C(=O)N[C@@H](CC(C)C)C(=O)N[C@@H](CCCN=C(N)N)C(=O)N1CCC[C@H]1C(=O)NCC(N)=O |  | 5.6 |  |  | 
CC(=O)N[C@H](Cc1ccccc1)C(=O)N[C@H](Cc1ccc(Cl)cc1)C(=O)N[C@H](Cc1c[nH]c2ccccc12)C(=O)N[C@@H](CO)C(=O)N[C@@H](Cc1ccc(O)cc1)C(=O)N[C@H](Cc1c[nH]c2ccccc12)C(=O)N[C@@H](CC(C)C)C(=O)N[C@@H](CCCN=C(N)N)C(=O)N1CCC[C@H]1C(=O)NCC(N)=O | 74 ug injection-1 | 160 |  |  | 
CC(=O)N1CCC[C@H]1C(=O)N[C@H](Cc1ccc(F)cc1)C(=O)N[C@H](Cc1ccc2ccccc2c1)C(=O)N[C@@H](CO)C(=O)N[C@@H](Cc1ccc(O)cc1)C(=O)N[C@H](Cc1ccc(N)cc1)C(=O)N[C@@H](CC(C)C)C(=O)N[C@@H](CCCN=C(N)N)C(=O)N1CCC[C@H]1C(=O)NCC(N)=O |  | 72 |  |  | 
CCNC(=O)[C@@H]1CCCN1C(=O)[C@H](CCCN=C(N)N)NC(=O)[C@H](CC(C)C)NC(=O)[C@@H](CCCN=C(N)N)NC(=O)[C@H](Cc1ccc(O)cc1)NC(=O)[C@H](CO)NC(=O)[C@@H](Cc1ccc2ccccc2c1)NC(=O)[C@@H](Cc1ccc(Cl)cc1)NC(=O)[C@@H]1CCCN1C(C)=O |  | 14 |  |  | 
CCNC(=O)[C@@H]1CCCN1C(=O)[C@H](CCCN=C(N)N)NC(=O)[C@H](CC(C)C)NC(=O)[C@@H](Cc1ccc2ccccc2c1)NC(=O)[C@H](Cc1ccc(O)cc1)NC(=O)[C@H](CO)NC(=O)[C@@H](Cc1ccc2ccccc2c1)NC(=O)[C@@H](Cc1ccc(F)cc1)NC(=O)[C@@H]1CCCN1C(C)=O |  | 3.4 |  |  | 
CC(=O)N[C@H](Cc1ccc(Cl)cc1)C(=O)N[C@H](Cc1ccc(Cl)cc1)C(=O)N[C@H](Cc1ccc2ccccc2c1)C(=O)N[C@@H](CO)C(=O)N[C@@H](Cc1ccc(O)cc1)C(=O)N[C@H](Cc1ccc2ccccc2c1)C(=O)N[C@@H](CC(C)C)C(=O)N[C@@H](CCCN=C(N)N)C(=O)N1CCC[C@H]1C(=O)NCC(N)=O |  | 400 |  |  | 
CC(=O)N1CCC[C@H]1C(=O)N[C@H](Cc1ccc(F)cc1)C(=O)N[C@H](Cc1ccccc1)C(=O)N[C@@H](CO)C(=O)N[C@@H](Cc1ccc(O)cc1)C(=O)N[C@H](Cc1ccc2ccccc2c1)C(=O)N[C@@H](CC(C)C)C(=O)N[C@@H](CCCN=C(N)N)C(=O)N1CCC[C@H]1C(=O)NCC(N)=O |  | 12.2 |  |  | 
